Laboratory results reported in ChEMBL document CHEMBL2331385, “Evaluation of adamantane hydroxamates as botulinum neurotoxin inhibitors: synthesis, crystallography, modeling, kinetic and cellular based studies” (Bioorg Med Chem, 2013).
Calls of active or inactive are those of the source. No cut-off for these calls is given here.

Legend:
[1] = biological target: T1, Botulinum neurotoxin type A (Clostridium botulinum, UniProt P0DPI0); experiment: Inhibition of Clostridium botulinum BoNT/A Hall A hyper protease light chain (1-425aa) using SNAPtide as substrate by FRET assay
T1 sequence (P0DPI0 2-448 limits assumed): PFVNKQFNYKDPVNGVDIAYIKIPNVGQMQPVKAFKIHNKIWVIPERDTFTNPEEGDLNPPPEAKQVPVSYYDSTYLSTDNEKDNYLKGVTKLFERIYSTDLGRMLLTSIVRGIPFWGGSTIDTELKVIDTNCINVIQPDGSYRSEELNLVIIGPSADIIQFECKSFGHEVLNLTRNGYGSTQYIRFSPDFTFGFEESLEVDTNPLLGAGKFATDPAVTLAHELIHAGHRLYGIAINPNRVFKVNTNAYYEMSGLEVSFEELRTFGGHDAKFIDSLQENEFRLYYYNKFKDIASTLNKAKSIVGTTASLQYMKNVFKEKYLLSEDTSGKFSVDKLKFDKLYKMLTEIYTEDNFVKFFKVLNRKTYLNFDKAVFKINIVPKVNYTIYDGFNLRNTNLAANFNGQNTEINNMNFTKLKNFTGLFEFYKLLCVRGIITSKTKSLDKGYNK
Summary of the method: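 Recombinant BoNT/A light chain (residues 1-425) cleaving the FRET peptide SNAPtide at 5 μM, with 0.01 % Triton X-100. Inhibitor concentration varied; IC50 taken from fluorescence signal.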

[2] = Cytotoxicity against stem cell-derived neurons (unknown origin) at 20 uM after 22 hrs
Summary of the method: (§1)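 Primary rat spinal cord cells or stem cell-derived neurons exposed to compound. Cytotoxicity judged from low overall protein signal on Western blot.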

[3] = Cytotoxicity against stem cell-derived neurons (unknown origin) at 500 uM after 22 hrs; summary of the method: as §1
[4] = Cytotoxicity against rat spinal cord cells at 20 uM after 22 hrs; assay type: cell-based; summary of the method: as §1
[5] = biological target: Botulinum neurotoxin type A (Clostridium botulinum) (UniProt P0DPI0); experiment: Inhibition of Clostridium botulinum BoNT/A protease light chain in stem cell-derived neurons (unknown origin) assessed as inhibition of SNAP-25 cleavage at 0.5 to 50 uM after 22 hrs by Western blot analysis
Sequence of Botulinum neurotoxin type A (Clostridium botulinum) (P0DPI0 2-448 limits assumed): as above

[6] = Cytotoxicity against rat spinal cord cells at 500 uM after 22 hrs; assay type: cell-based; summary of the method: as §1
[7] = biological target: Botulinum neurotoxin type A (Clostridium botulinum) (UniProt P0DPI0); experiment: Inhibition of Clostridium botulinum BoNT/A protease light chain in rat spinal cord cells assessed as inhibition of SNAP-25 cleavage at 0.5 to 50 uM after 22 hrs by Western blot analysis; assay type: cell-based
[8] = biological target: T1, Botulinum neurotoxin type A; experiment: Competitive inhibition of Clostridium botulinum BoNT/A Hall A hyper protease light chain (1-425aa) using SNAP-66mer (141-206aa) as substrate by FRET assay
[9] = Cytotoxicity against rat spinal cord cells at 50 uM after 22 hrs; assay type: cell-based; summary of the method: as §1

Structure (SMILES) | IC50 [1] | Ki [8] | also measured
Cc1ccc(C23CC4CC(CC(CC(=O)NO)(C4)C2)C3)cc1 | 250 nM | – | –
CC(=O)OC12CC3CC(CC(CC(=O)NO)(C3)C1)C2 | 24000 nM | – | –
O=C(CC12CC3CC(C1)CC(c1ccc4c(c1)CCCC4)(C3)C2)NO | 1000 nM | – | –
O=C(CC12CC3CC(CC(Cl)(C3)C1)C2)NO | 1400 nM | – | –
O=C(CC12CC3CC(C1)CC(C(=O)O)(C3)C2)NO | > 500000 nM | – | –
O=C(CC12CC3CC(C1)CC(c1ccc([N+](=O)[O-])cc1)(C3)C2)NO | 500 nM | – | Activity [2]: Toxic; Activity [3]: Non-toxic; Activity [4]: Toxic; Activity [5]: inactive; Activity [6]: Toxic; Activity [7]: inactive
O=C(CC12CC3CC(CC(O)(C3)C1)C2)NO | 23000 nM | – | –
O=C(CC12CC3CC(C1)CC(c1ccc([N+](=O)[O-])cc1[N+](=O)[O-])(C3)C2)NO | 400 nM | – | –
NCCCCCCCNC(=O)c1cc(CCC(=O)NO)c(CCC(O)(c2ccccc2)c2ccccc2)n1Cc1ccccc1 | – | 760 nM | –
O=C(CC12CC3CC(C1)CC(c1ccc4ccccc4c1)(C3)C2)NO | 300 nM | – | –
COC12CC3CC(CC(CC(=O)NO)(C3)C1)C2 | 5700 nM | – | –
O=C(CC12CC3CC(C1)CC(c1ccc(Cl)cc1)(C3)C2)NO | 30 nM | 27 nM | –
O=C(C[C@@H](CCO)c1ccc(Cl)cc1Cl)NO | – | 160 nM | –
O=C(CC12CC3CC(C1)CC(c1ccccc1)(C3)C2)NO | 500 nM | 750 nM | –
O=C(CC12CC3CC(CC(CO)(C3)C1)C2)NO | 3400 nM | – | –
O=C(CC12CC3CC(CC(Br)(C3)C1)C2)NO | 1400 nM | – | –
O=C(CC12CC3CC(CC(C3)C1)C2)NO | 1000 nM | 460 nM | –
O=C(CC12CC3CC(CC(F)(C3)C1)C2)NO | 3100 nM | – | –
COc1ccc(C23CC4CC(CC(CC(=O)NO)(C4)C2)C3)cc1 | 250 nM | 130 nM | Activity [2]: Toxic; Activity [3]: Non-toxic; Activity [4]: Toxic; Activity [5]: inactive; Activity [6]: Toxic; Activity [7]: inactive
O=C(CC12CC3CC(C1)CC(c1ccc(-c4ccccc4)cc1)(C3)C2)NO | 200 nM | – | –
O=C(CC12CC3CC(C1)CC(c1ccc(Br)cc1)(C3)C2)NO | 40 nM | 27 nM | Activity [9]: Toxic; Activity [2]: Toxic; Activity [3]: Non-toxic; Activity [4]: Toxic; Activity [5]: inactive; Activity [6]: Toxic; Activity [7]: inactive
